Results on one molecule are retold here after ChEMBL document CHEMBL2069303, “Stellettin A induces endoplasmic reticulum stress in murine B16 melanoma cells” (J Nat Prod, 2012).

≈ marks a conversion by molar mass, not a printed value. Calls of active or inactive are those of the source. The rule behind the calls is not given here.

A word on the IC50: it is the concentration that gives 50% inhibition. Lower therefore signals greater potency in that assay.

The subject of test [1] is B16-F10. The experiment in a line: Cytotoxicity against C57BL/6J mouse B16F10 cells after 48 hrs by SRB assay. The test is classed as functional, cell-based. Particulars: B16-F10, 48 h. In outline: (§1)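 B16F10 and TM3 cells in 96-well plates were exposed to serial dilutions (0.08–5 μg/mL) for 24 or 48 h. Proteins were fixed with 50% TCA, stained with 0.4% SRB in 1% acetic acid, rinsed with 1% acetic acid, and the dye was dissolved in 10 mM Tris base (pH 10.5). Absorbance was read at 570 nm. Triplicates in at least three separate experiments; IC50 from concentration–response.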

Test [2] is described as follows: Cytotoxicity against mouse TM3 cells after 48 hrs by SRB assay. To be noted: TM3, 48 h. The test is classed as functional, cell-based. The procedure, abridged:
as §1
A general note: In SRB staining, fixed cells bind dye roughly in proportion to their protein.

Test [3] concerns HaCaT. The test is described as follows: Selectivity ratio of IC50 for human HaCaT cells to IC50 for mouse B16F10 cells. Format: functional.
Test [4] has as its system HaCaT. The test is described as follows: Selectivity ratio of IC50 for human HaCaT cells to IC50 for mouse TM3 cells. The test is classed as functional.
In test [5] the test system is HT-29. The experiment in a line: Selectivity ratio of IC50 for human HT-29 cells to IC50 for mouse B16F10 cells. Format: functional.
Test [6] concerns HT-29. The experiment in a line: Selectivity ratio of IC50 for human HT-29 cells to IC50 for mouse TM3 cells. The test is classed as functional.
The subject of test [7] is B16-F10. The experiment in a line: Selectivity ratio of IC50 for mouse Melan-a cells to IC50 for mouse B16F10 cells. Format: functional.
The nature of test [8]: Selectivity ratio of IC50 for mouse Melan-a cells to IC50 for mouse TM3 cells. Format: functional.
Test [9] relates to B16-F10. The experiment in a line: Decrease in TRP1 level in C57BL/6J mouse B16F10 cells assessed as depigmentation after 48 hrs. Format: functional, cell-based.
The test system of test [10] is B16-F10. The experiment in a line: Induction of endoplasmic reticulum stress in C57BL/6J mouse B16F10 cells assessed as immature TRP1 level at 0.6 ug/mL after 24 hrs by immunoblot analysis. Format: functional, cell-based. The procedure, abridged:
(§2)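 Treated B16F10 cells were PBS-washed and lysed in 50 mM Tris-Cl, 150 mM NaCl, 0.2% Triton X-100, aprotinin and PMSF, then spun at 4 °C. Protein was equalised by BCA. Lysates were run on 10% SDS-PAGE, transferred to PVDF, blocked with 2% gelatin and probed with specific primary antibodies (TRP-1 blots: 0–0.625 μg/mL for 24 h).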
In general terms: In western blotting, separated proteins are transferred to a membrane and probed.

For test [11], the system named is B16-F10. The test is described as follows: Induction of endoplasmic reticulum stress in C57BL/6J mouse B16F10 cells assessed as deglycosylated TRP1 level at 0.6 ug/mL after 24 hrs by immunoblot analysis. Format: functional, cell-based. In outline: as §2
The subject of test [12] is B16-F10. The experiment in a line: Induction of endoplasmic reticulum stress in C57BL/6J mouse B16F10 cells assessed as immature TRP1 level at 0.6 ug/mL incubated for 12 to 24 hrs measured 1 hr post endoglycosidase H-treatment by immunoblot analysis. Format: functional, cell-based. The procedure, abridged:
(§3)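 Lysates of treated B16F10 cells were prepared in RIPA buffer. Protein (10 μg) was digested with 100 units endoglycosidase H or peptide N-glycosidase F at 37 °C for 1 h, then immunoblotted for TRP-1 to separate EndoH-sensitive and EndoH-resistant glycoforms.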

Test [13] deals with B16-F10. The experiment in a line: Induction of endoplasmic reticulum stress in C57BL/6J mouse B16F10 cells assessed as abnormally glycosylated TRP1 level at 0.6 ug/mL incubated for 12 hrs measured 1 hr post peptide N-glycosidase F-treatment by immunoblot analysis. The test is classed as functional, cell-based. The procedure, abridged:
as §3

Test [14] deals with B16-F10. The test is described as follows: Induction of endoplasmic reticulum stress in C57BL/6J mouse B16F10 cells assessed as upregulation of GRP78 level at 0.625 ug/mL after 12 hrs by immunoblot analysis. The test is classed as functional, cell-based. In outline:
as §2

Test [15] has as its system B16-F10. The test is described as follows: Induction of endoplasmic reticulum stress in C57BL/6J mouse B16F10 cells assessed as upregulation of HSC70 level at 0.625 ug/mL after 12 hrs by immunoblot analysis. Format: functional, cell-based. In outline:
as §2

Test [16] deals with B16-F10. The experiment in a line: Induction of endoplasmic reticulum stress in C57BL/6J mouse B16F10 cells assessed as upregulation of GRP78 level at 0.625 ug/mL after 24 hrs by immunoblot analysis. The test is classed as functional, cell-based. In outline: as §2
In test [17] the test system is B16-F10. The test is described as follows: Induction of endoplasmic reticulum stress in C57BL/6J mouse B16F10 cells assessed as upregulation of HSC70 level at 0.625 ug/mL after 24 hrs by immunoblot analysis. The test is classed as functional, cell-based. The procedure, abridged: as §2
Test [18] deals with B16-F10. The test is described as follows: Cytotoxicity against C57BL/6J mouse B16F10 cells after 24 hrs by SRB assay. Format: functional, cell-based. Particulars: B16-F10, 24 h. The procedure, abridged:
as §1

Test [19] relates to B16-F10. The experiment in a line: Induction of endoplasmic reticulum stress in C57BL/6J mouse B16F10 cells assessed as upregulation of GRP78 level after 24 hrs by immunofluorescence staining method. Format: functional, cell-based. The procedure, abridged:
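B16F10 cells (20 000/mL) on gelatinized coverslips were treated with 0, 0.31, 0.625, 1.25 or 2.5 μg/mL for 24 h. Fixed in 4% paraformaldehyde and immunostained for GRP78, with Alexa-594-conjugated secondary IgG. DAPI counterstain; confocal imaging.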

The subject of test [20] is B16-F10. The test is described as follows: Induction of autophagy in C57BL/6J mouse B16F10 cells assessed as LC32 accumulation at 0.6 ug/mL by immunoblot analysis. The test is classed as functional, cell-based. The procedure, abridged:
as §2

Test [21] deals with B16-F10. The test is described as follows: Induction of apoptosis in C57BL/6J mouse B16F10 cells assessed as Bcl2 activation at 0.6 ug/mL up to 48 hrs by immunoblot analysis. The test is classed as functional, cell-based.
In test [22] the test system is B16-F10. The test is described as follows: Induction of autophagy in C57BL/6J mouse B16F10 cells assessed as LC3-TYR colocalization at 0.625 to 2.5 ug/mL after 24 hrs by fluorescence microscopy. The test is classed as functional, cell-based. The procedure, abridged: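 B16F10 cells on sterile coverslips were exposed to 0, 0.625, 1.25 or 2.5 μg/mL for 24 h, PBS-washed and paraformaldehyde-fixed. They were co-stained with anti-tyrosinase and anti-LC3, then AlexaFluor-488/594 secondary IgG. DAPI counterstain. Confocal microscopy used to score yellow overlap.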

Test [23] deals with B16-F10. The test is described as follows: Cytotoxicity against C57BL/6J mouse B16F10 cells assessed as cell viability after 24 hrs by SRB assay relative to control. The test is classed as functional. The procedure, abridged:
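B16F10 cells (20 000/0.1 mL) were given serial concentrations (0.08–5 μg/mL) for 24 h. SRB read-out: TCA fixation, 0.4% SRB staining, acetic acid rinses, solubilisation in 10 mM Tris (pH 10.5), absorbance at 570 nm. Viability expressed relative to untreated control; triplicates in at least three experiments.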

On to `C\C(=C/C=C/C(C)=C1/C(=O)C[C@H]2[C@@]3(C)CCC(=O)C(C)(C)[C@@H]3CC[C@]12C)c1ccc(C)c(=O)o1` [STELLETIN A], for which the IC50 in test [1] came to 0.15 µg/mL (≈ 0.324 µM); in test [2], 0.8 µg/mL (≈ 1.73 µM); in [18], 2 µg/mL (≈ 4.32 µM). The “Ratio IC50” value in [3], in [4], in [5], in test [6], in [7] and in test [8] was 10 in each case. Further, the outcome in test [9], in test [10], in test [11], in [12], in [13] and in test [14] was Active. Also, the result in test [15], in test [20] and in test [22] was Active. Besides, the outcome in test [16], in test [17] and in [21] was inactive. Besides, the Activity entry is “Dose-dependent effect” in [19] and 70% in test [23].
